Only a selection was taken, and hits are over-represented in it overall.
pCIP destab: p/CIP protein destabilization. F442A p/CIP-EGFP cells, EGFP fluorescence, 16 h. decrease of EGFP signal, % at 10 µM. actives 0.01% (n = 290,000). AID 1984;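 active means EGFP signal decrease of at least 30% at 10 µM or well 3 SD below plate mean, unless failing retest; inactive means the rest, including hits failing retest or dose response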
ABCB6 inh MLPCN: inhibitors of human ABC transporter ABCB6; Q9NP58; K562-ABCB6 porphyrin accumulation, flow cytometry, 1 h; stronger effect = lower value; fluorescence ratio to DMSO, % at 10 µM; actives 0.19% (n = 360,000); AID 602162;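 active means fluorescence ratio to DMSO below 75%, the collection mean minus 3 SD; inconclusive means too few cells collected in the well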;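 further: signal is porphyrin accumulated inside mitochondria; 100% equals median channel fluorescence of DMSO control wells; lower ratio means ABCB6 inhibition with less porphyrin fluorescence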
V-ATPase pH: yeast V-ATPase proton transport regulation by pHLuorin. S. cerevisiae, pHLuorin cytosolic pH fluorescence. response, % at 10 µM. actives 0.37% (n = 350,000). AID 504577; in the data active means response mostly above about 7.3%, no sharp cut-off; inactive means mostly below about 5.4%; further: actives read high
Dynein cargo inh: dynein cargo transport inhibition | 3617.4 mouse cells, GR-EGFP nuclear translocation imaging; test concentration mostly 20 µM; stimulated with dexamethasone, 1 µM; stronger effect = lower value | z-score, hits read low | actives 0.47% (n = 220,000) | AID 1381;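 active means plate z-score of nuclear minus cytoplasmic receptor signal below a set negative limit, without overly bright fluorescence or cell loss, cut at about -3.5 in these data, passing the limit was not always enough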;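 further: z-score of nuclear minus cytoplasmic ring GR-EGFP intensity difference per well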
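medium = tetracycline-free induction medium containing charcoal-stripped FBS | probe or stimulus = dexamethasone, 1.0 µM final | timing = 48 h induction, then 1 h compound, then 30 min agonist, 37 °C | detection = automated 10x imaging of fixed Hoechst-stained cells | read-out basis = nuclear versus cytoplasmic GR-EGFP signal, averaged per well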
Cl transport mod: modulates chloride dependent transport by human KCC2. Q9H2X9. KCC2 cells, thallium flux FluoZin-2 fluorescence. B-score of Tl+ flux slope (higher = more flux/activation; lower = inhibition) at 10 µM. actives 2.2% (n = 190,000);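 active means thallium flux slope and its plate-corrected score both differing from the plate sample mean at a set confidence after two filtering rounds, in either direction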;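 further: slope of fluorescence scaled to starting intensity during 10 to 20 s after thallium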
KCC2 secondary: confirmation of human KCC2 transport modulators; normalised thallium flux (F/F0 slope) at 10 µM; actives 15% (n = 3,700); HEK293-KCC2, thallium flux, FluoZin2 fluorescence; stronger effect = higher value; AID 1713; shares compounds with Cl transport mod;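 active means thallium flux slope above the same plate's solvent-only control mean plus 3 SD; inconclusive means the two replicate wells disagree; inactive means no significant difference from solvent-only control wells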
KCC2 bumet counter: thallium flux despite bumetanide block in KCC2 cells, secondary assay 3; shares compounds with Cl transport mod; HEK293-KCC2 + bumetanide/ouabain, thallium flux FluoZin2; stronger effect = higher value; normalized thallium flux at 10 µM; actives 49% (n = 3,700);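 active means thallium entry rate above the same plate's blocked-transporter control wells by more than 3 SD; inconclusive means the two repeat wells disagree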;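 further: raw slope of fluorescence over initial fluorescence between 10 and 20 s after thallium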
KCC2 secondary2: KCC2 (human) modulation, second secondary assay | shares compounds with Cl transport mod | HEK293-KCC2, thallium flux FluoZin2 fluorescence; actives lie on both sides; F/F0 rise rate, 10–20 s post-thallium | normalized thallium flux at 10 µM | actives 23% (n = 3,700) | AID 1715;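 active means thallium flux slope more than 3 SD above or below the plate's solvent-only control mean, mostly below; inconclusive means the two repeat wells disagreed; inactive means no significant shift from solvent-only controls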;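 further: raw slope with 0.1% DMSO as baseline and bumetanide as block control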
HEK counter1: counter-screen for KCC2 modulators: effect in parental HEK293 cells; shares compounds with Cl transport mod; thallium flux FluoZin2, ouabain; baseline-ratio fluorescence slope, 10–20 s after thallium; thallium flux rate (normalised fluorescence) at 10 µM; actives 46% (n = 3,700);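 active means thallium flux rate significantly above the same plate's solvent-only control wells, beyond their mean plus 3 SD; inconclusive means the two replicate wells gave conflicting results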
KCC2 retest ouab: KCC2 (human) modulation, ouabain retest | HEK293-KCC2, thallium flux FluoZin2 fluorescence; bidirectional: low = inhibitor, high = activator | raw Tl+ flux slope (below DMSO = inhibition, above = activation) at 10 µM | actives 48% (n = 3,700) | shares compounds with Cl transport mod;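 active means thallium flux slope beyond 3 SD from same-plate DMSO control mean in most replicates, usually higher, sometimes lower; inconclusive means repeat tests gave conflicting results; inactive means no significant difference from controls in most replicates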;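 further: slope of initial-normalized fluorescence between seconds 10 and 20 after thallium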
HEK counter2: parental HEK flux effect, counter-screen 2 | actives 33% (n = 3,700) | HEK293 parental, thallium flux FluoZin-2 fluorescence slope | shares compounds with Cl transport mod | thallium flux slope at 10 µM | AID 1718;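 active means thallium flux slope above the same plate's solvent-control mean plus 3 SD in both duplicate wells; inconclusive means duplicate wells that disagreed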;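 further: run without ouabain in cells lacking the KCC2 cotransporter; slope of fluorescence scaled to its starting value between 10 and 20 s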
* hit, by the source's call; ? = inconclusive; / = no result shown.

SMILES	pCIP destab	ABCB6 inh MLPCN	V-ATPase pH	Dynein cargo inh	Cl transport mod	KCC2 secondary	KCC2 bumet counter	KCC2 secondary2	HEK counter1	KCC2 retest ouab	HEK counter2
COc1ccc(CN(C)C[C@H]2OCCCC[C@@H](C)Oc3ccc(NC(=O)c4ccccc4)cc3C(=O)N([C@H](C)CO)C[C@@H]2C)cc1	/	101	0	/	/	/	/	/	/	/	/
Cc1ccc(CNC(=O)c2cc3c(=O)n(C)c4ccccc4c3n2C)o1	-26	93	-1	0.21	-4.3*	0.01	0.0068	0.028	0.0076	0.022*	?
Cc1cnc(C(=O)OCc2ccc(C#N)cc2)cn1	-8	101	1	/	/	/	/	/	/	/	/
COc1ccccc1C(=O)NCCC(=O)N1CCN(C(C)=O)CC1	/	96	-2	/	/	/	/	/	/	/	/
S=C(NCCCc1ccccc1)Nc1ccc(Cl)cc1	8	106	1	-0.62	-3.7*	0.0071	0.0055	0.029	0.0073	0.032*	0.0099
CCCn1nc(C(=O)OCC(=O)c2ccccc2)c2ccccc2c1=O	-3	99	0	-0.056	-1.6	/	/	/	/	/	/
CCCCC(=O)NC(=S)NNC(=O)c1ccc(OC)cc1	-8	97	6	0.82	27*	0.021*	0.053*	0.035	?	0.039*	?
O=C(Nc1nc2ccc(F)cc2s1)c1ccccn1	-4	/	/	0.54	60*	0.0061	0.096*	0.061*	0.056*	0.076*	0.052*
C=CCNC(=S)NC(=O)c1csc([N+](=O)[O-])c1	-3	95	-3	-0.95	5.9*	0.0092	0.02*	0.03	0.0097*	?	0.0097
O=C(Cc1ccccc1)Nc1cccc(-c2nnc(-c3ccco3)o2)c1	-21	95	1	-1.1	-1.9	0.0052	0.0045	0.03	0.0068	?	0.01
O=c1oc2ccccc2c(Nc2ccc(F)cc2)c1[N+](=O)[O-]	9	100	4	-0.43	-3.4*	0.0058	0.0046	0.029	0.0063*	0.017	?
CC(/C=N/n1c(-c2ccccn2)n[nH]c1=S)=C\c1ccccc1	-4	99	5	-0.93	8.4*	0.0067	0.029*	0.03	0.013*	?	0.011
COc1ccc(-c2oc3ccccc3c(=O)c2OCC(=O)O)cc1	-14	99	-1	0.024	-0.1	/	/	/	/	/	/
CSc1ccc(CNC(=O)Cn2nc(C)c3c(C)n(-c4ccc(C)cc4)nc3c2=O)cc1	-8	94	-1	/	/	/	/	/	/	/	/
O=C1CN(C(=O)COC(=O)CCC(=O)c2ccc3c(c2)OCCO3)c2ccccc2N1	-6	101	-3	-0.51	-4.4*	0.0073	0.005	0.024*	0.0078	0.017	0.01
O=C(N/N=C/c1cc(Br)c(Br)s1)c1ccncc1	7	100	2	0.22	6.5*	0.0092	0.014*	0.036	0.0097*	?	0.011
Cc1[nH]n(-c2ccccc2)c(=O)c1/C=N/N(C)c1ccccc1	-6	95	4	0.16	22*	0.0067	0.05*	0.045*	0.032*	0.044*	0.035*
COc1ccc(CCNC(=O)C/C(C)=N/NC(=O)C2CCCCC2)cc1OC	1	98	5	-0.53	0.64	/	/	/	/	/	/
